Source: the RNAGym collection of RNA variant scans (doi:10.1126/science.aae0568)
This sample holds only a part of the variants without activity.

B1: tRNA (parent)
chain: GUUCCGUUGGCGUAAUGGUAACGCGUCUCCCUCCUAAGGAGAAGACUGCGGGUUCGAGUCCCGUACGGAACG

Variants of: B1
Assay: yeast fitness relative to wild type (ratio to wild type); higher = fitter; tRNA-Arg(CCU), competitive growth, 37 C, YPD
In short: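 For this measurement, the tRNA-Arg(CCU) gene was varied by chemical synthesis at a 3% per-site mutation rate across 69 sites, and each variant was placed at the native genomic locus in Saccharomyces cerevisiae. The pooled strains went through a 24-hour competition in YPD at 37°C in six parallel replicates, with amplicons from start and end populations read by 100-nucleotide paired-end sequencing. Darwinian fitness relative to wild type followed from the change in each genotype's frequency. Genotypes needed ≥ 100 starting reads, and estimates < 0.5 were set to 0.5.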
Variant A43G G63U U64A has a yeast fitness of 0.567.
Variant A42G A45G has a yeast fitness of 0.786.
A42G A45U gave a yeast fitness of 0.952.
For A43G A45U C46U, the yeast fitness was 0.604.
Work on A43C G52C C55U A69C yielded a yeast fitness of at most 0.5.
A42G G44C U59A gave a yeast fitness of 0.537.
Work on A42C C46G C66A yielded a yeast fitness of 0.552.
Work on G41U C46A A70U yielded a yeast fitness of 0.632.
Work on A42U A45U C49G U53A yielded a yeast fitness of at most 0.5.
In the case of A42C C46G, the yeast fitness is reported as 0.753.
A42C C46A gave a yeast fitness of 0.783.
Work on A43C C46A G67A yielded a yeast fitness of 0.538.
With A43U G48C C55U the yeast fitness was at most 0.5.
Variant A43U C55A has a yeast fitness of 0.613.
In the case of A43U C55U, the yeast fitness is reported as 0.768.
A42G G58C A70U gave a yeast fitness of 0.748.
A42U C49U G51A gave a yeast fitness of 0.665.
A43C G52A A69U showed a yeast fitness of 0.508.
For A42G G68C A69G, the yeast fitness was 0.563.
For A42C U54A G67C A69U, the yeast fitness was 0.571.
For A42G C61U G63C, the yeast fitness was at most 0.5.
With A42C C49A C66A the yeast fitness was at most 0.5.
For A42G A57G, the yeast fitness was 0.768.
A42G A57U showed a yeast fitness of 0.714.
For A42G A69C, the yeast fitness was 0.95.
For A43G C55U, the yeast fitness was 0.711.
In the case of A43G C55A, the yeast fitness is reported as 0.599.
A42U G48A A65U showed a yeast fitness of 0.706.
Work on A42U G58A yielded a yeast fitness of 0.939.
A42U G58C showed a yeast fitness of 0.924.
In the case of A43U C60G, the yeast fitness is reported as 0.655.
Work on A42G C60U A69G A70U yielded a yeast fitness of at most 0.5.
With A43U G48A U64C the yeast fitness was 0.751.
In the case of G41C U64G, the yeast fitness is reported as 0.735.
For A43U A70U, the yeast fitness was 1.06.
With A42C G63C the yeast fitness was 0.681.
Variant G41C C49A A69U has a yeast fitness of 0.544.
Work on A43G G51C U54A A57C yielded a yeast fitness of at most 0.5.
A42G C49G U54C G63C gave a yeast fitness of 0.524.
With A43C G67U the yeast fitness was 0.849.
A42U G63A G68C A69C showed a yeast fitness of at most 0.5.
In the case of A42C U47A G63C A69C, the yeast fitness is reported as 0.578.
A42U A65G C66G G68A gave a yeast fitness of 0.551.
Work on A42G U59C C61U yielded a yeast fitness of 0.502.
Work on A42U A57G G58A A70U yielded a yeast fitness of at most 0.5.
Work on A43G G63A yielded a yeast fitness of 0.745.
For A42U G48C C61A, the yeast fitness was 0.643.
For A42C G51A A70C, the yeast fitness was 0.578.
Work on A43U C60G C66U yielded a yeast fitness of 0.534.
In the case of A42U C61U, the yeast fitness is reported as 0.827.
A42G G56A showed a yeast fitness of 0.87.
A43U C62G gave a yeast fitness of 0.805.
In the case of A43U C62U, the yeast fitness is reported as 1.01.
Work on A42G G58A yielded a yeast fitness of 0.879.
Work on A42G C49U U59C C61U yielded a yeast fitness of at most 0.5.
G41C C49A gave a yeast fitness of 0.572.
Work on A42C A45G yielded a yeast fitness of 0.95.
For A42C G50C, the yeast fitness was 0.548.
In the case of G41C C49A G67A, the yeast fitness is reported as at most 0.5.
Variant A42C A45C G48A has a yeast fitness of 0.958.
Variant A42G G51C has a yeast fitness of at most 0.5.
Variant A42G G51A has a yeast fitness of 0.822.
Work on A42U G67C yielded a yeast fitness of 0.69.
With G41C A57U the yeast fitness was 0.661.
Work on G41C A57G yielded a yeast fitness of 0.883.
In the case of A43G A45G C55U G68A, the yeast fitness is reported as at most 0.5.
G41C C55A A69U showed a yeast fitness of at most 0.5.
A43U C61G showed a yeast fitness of 0.716.
In the case of A43U C61U, the yeast fitness is reported as 0.969.
For A42U C46G G52C C62A, the yeast fitness was at most 0.5.
Work on A43G G48C yielded a yeast fitness of 0.829.
In the case of A42U C55U C66U, the yeast fitness is reported as at most 0.5.
Work on G41C C60U U64G yielded a yeast fitness of at most 0.5.
Work on A42C C62U A69U yielded a yeast fitness of 0.689.
Work on A42C G51A yielded a yeast fitness of 0.849.
For A42C G50A U64A, the yeast fitness was at most 0.5.
G41C C62U A69C showed a yeast fitness of 0.619.
Work on A42C A70U yielded a yeast fitness of 1.02.
A43U G48A C61G A70C gave a yeast fitness of at most 0.5.
With A42C U47C G63A the yeast fitness was 0.692.
For A42C A69U, the yeast fitness was 0.927.
With A42C A69G the yeast fitness was 0.97.
Variant A43C C55U C66G has a yeast fitness of at most 0.5.
With A43C U47A G58C the yeast fitness was 0.689.
Work on A42G G67U yielded a yeast fitness of 0.633.
With A43G C49U U54C the yeast fitness was 0.522.
A42C G52C A69C gave a yeast fitness of 0.607.
A43C A45U C49G C61U showed a yeast fitness of at most 0.5.
A42U G68A gave a yeast fitness of 0.927.
With A42C U59A the yeast fitness was 0.764.
In the case of A42C U59G, the yeast fitness is reported as 0.752.
With A43G G44A G56C C62U the yeast fitness was at most 0.5.
Work on A43G A45C G51A yielded a yeast fitness of at most 0.5.
Variant A43G A45C C46U has a yeast fitness of 0.578.
Variant A43G G67C has a yeast fitness of 0.872.
Variant A43C C55A A57C has a yeast fitness of at most 0.5.
Variant A42U C55U has a yeast fitness of 0.709.
Variant A42U C62G has a yeast fitness of 0.596.
Work on A42U C62U yielded a yeast fitness of 0.991.
Work on G41C C60U U64G G67A yielded a yeast fitness of at most 0.5.
In the case of A43G U64A A69U, the yeast fitness is reported as 0.648.
For A42C U47C U54A G67C A69U, the yeast fitness was at most 0.5.
With A43U C46G U54A the yeast fitness was 0.538.
In the case of A42C A45G G51A, the yeast fitness is reported as at most 0.5.
For A43U A65U C66A, the yeast fitness was at most 0.5.
For A42G U59C, the yeast fitness was 0.714.
In the case of A42G U59A, the yeast fitness is reported as 0.939.
For A42C U64G, the yeast fitness was 0.596.
In the case of G41C G48C A69C, the yeast fitness is reported as 0.606.
With A42U G52A C62U the yeast fitness was 0.754.
A43U C60G A70C gave a yeast fitness of 0.599.
Variant A43C G48C has a yeast fitness of 0.933.
In the case of A43G C49U C60A C62A, the yeast fitness is reported as at most 0.5.
A42G U47A gave a yeast fitness of 0.785.
With A43C C49G C61A the yeast fitness was 0.702.
For A42C C49U, the yeast fitness was 0.939.
In the case of A43G A70U, the yeast fitness is reported as 1.01.
A43G A70C showed a yeast fitness of 1.02.
For A43G A70G, the yeast fitness was 0.977.
With G41C C61G A65C the yeast fitness was at most 0.5.
A43C A70C gave a yeast fitness of 0.897.
For G41C G67A, the yeast fitness was 0.89.
A42G A43U gave a yeast fitness of 1.03.
With A42G A43C the yeast fitness was 1.17.
Variant A42U C61G A65U has a yeast fitness of at most 0.5.
In the case of A43G G58U, the yeast fitness is reported as 0.707.
A42C U47C A69U gave a yeast fitness of 0.821.
A42U U59C U64A showed a yeast fitness of at most 0.5.
With A43C C62U A65U the yeast fitness was 0.591.
Work on A43U C60G C61U yielded a yeast fitness of at most 0.5.
In the case of A42G A43G C46G G56C, the yeast fitness is reported as 0.57.
A42G C49A gave a yeast fitness of 0.782.
In the case of A42G C49G, the yeast fitness is reported as 0.767.
For G41C G51C, the yeast fitness was 0.52.
With A43C A45G A69C the yeast fitness was 0.643.
A43C C61A showed a yeast fitness of 0.776.
For A43C C61U, the yeast fitness was 0.956.
A43G U47A U53A gave a yeast fitness of at most 0.5.
Variant A42G C55G has a yeast fitness of 0.669.
A43C A57C A69U showed a yeast fitness of at most 0.5.
With A42G U54A U59A the yeast fitness was 0.541.
Work on G41C G56A yielded a yeast fitness of 0.825.
A42C G58A C62A gave a yeast fitness of at most 0.5.
A42C C55U showed a yeast fitness of 0.744.
In the case of A42C C55G, the yeast fitness is reported as 0.612.
Variant G41C C55A A70G has a yeast fitness of 0.551.
A43G A45G C55U showed a yeast fitness of at most 0.5.
A43C G52A A70U gave a yeast fitness of at most 0.5.
For A42U G44C A65C, the yeast fitness was at most 0.5.
In the case of A42C A65G C66G, the yeast fitness is reported as at most 0.5.
A43C G68C gave a yeast fitness of 0.72.
Variant A42G A45G U47C G51C has a yeast fitness of at most 0.5.
In the case of A42G C61A G63C, the yeast fitness is reported as at most 0.5.
Variant G41C U59A has a yeast fitness of 0.801.
In the case of A43G G56C A69U, the yeast fitness is reported as 0.683.
Work on A42G G48A G51C yielded a yeast fitness of at most 0.5.
G41C C66G gave a yeast fitness of 0.594.
Work on A42U A43G yielded a yeast fitness of 0.88.
A43U C60U G67C gave a yeast fitness of 0.636.
Variant A42U G51A C60G G63A has a yeast fitness of at most 0.5.
For A42U C49U G50A, the yeast fitness was 0.651.
For A42U G63U, the yeast fitness was 0.701.
For A42U G63A, the yeast fitness was 0.868.
With A42G A45U U64C A70C the yeast fitness was at most 0.5.
A42U U54A G58C showed a yeast fitness of 0.599.
In the case of A43G U47C C62U, the yeast fitness is reported as 0.644.
In the case of A43G C60U C62U A70C, the yeast fitness is reported as at most 0.5.
